{"data": "Published values collected from several papers", "mode": "inhibitor", "HDAC4": "Histone deacetylase 4 (HDAC4, Homo sapiens, UniProt P56524)", "P4HB": "Protein disulfide-isomerase (P4HB, Homo sapiens, UniProt P07237)", "VCP": "Transitional endoplasmic reticulum ATPase (VCP, Homo sapiens, UniProt P55072)", "BLK": "Tyrosine-protein kinase Blk (BLK, Homo sapiens, UniProt P51451)", "SLCO1B3 S112A": "Solute carrier organic anion transporter family member 1B3 (SLCO1B3, Homo sapiens, UniProt Q9NPD5, S112A)", "SLC2A9": "Solute carrier family 2, facilitated glucose transporter member 9 (SLC2A9, Homo sapiens, UniProt Q9NRM0)"}
{"SMILES": "Cc1cc(O)c(-c2ccc([C@@H](C)CN(C)C)cc2)c2c1[nH]c(=O)c1sccc12", "target": "Cyclin-dependent kinase 13, with cyclin K (CDK13, Homo sapiens, UniProt Q14004)", "assay": "enzyme activity", "IC50": "> 1 µM"}
{"SMILES": "COc1ccc(N(Cc2nc(-c3ccc(F)cc3)cs2)C(=O)CCCCCC(=O)NO)cc1", "target": "HDAC4", "assay": "enzyme activity", "IC50": "> 10 µM"}
{"SMILES": "NC/C(=C\\F)COc1cccc(Cn2c(=S)[nH]c(=O)c3[nH]cnc32)c1", "target": "Lactoperoxidase (LPO, Bos taurus, UniProt P80025)", "assay": "enzyme activity", "IC50": "7.5 µM"}
{"SMILES": "O=C(NO)c1ccc(Cn2cnc3c(Nc4cccc([N+](=O)[O-])c4)ncnc32)cc1", "target": "HDAC4", "assay": "enzyme activity", "IC50": "0.531 µM"}
{"SMILES": "O=c1c(O)cc([C@H]2Oc3cc(O)cc(O)c3C[C@H]2O)cc2c([C@H]3Oc4cc(O)cc(O)c4C[C@H]3O)cc(O)c(O)c12", "target": "P4HB", "assay": "enzyme activity, fluorescence", "IC50": "> 500 µM"}
{"SMILES": "Cc1cc2c(C(N)=O)cccc2n1-c1nc2c(c(NCc3ccccn3)n1)CCCN2", "target": "VCP", "assay": "enzyme activity, ADP detection", "IC50": "0.115 µM"}
{"SMILES": "CC(C)n1c(/C=C/C(O)CC(O)CC(=O)O)c(-c2ccc(F)cc2)c2ccccc21 (centres unmarked)", "target": "Solute carrier organic anion transporter family member 1B3 (SLCO1B3, Homo sapiens, UniProt Q9NPD5, M233I)", "assay": "transporter uptake, radiometric", "conditions": "2 min", "IC50": "11 µM"}
{"SMILES": "COc1ccc(N(Cc2csc(-c3ccc(Br)cc3)n2)C(=O)CCCCCC(=O)NO)cc1", "target": "HDAC4", "assay": "enzyme activity", "IC50": "> 10 µM"}
{"SMILES": "CONC(=O)Cc1c(C)n(-c2nc3c(c(NCc4ccccc4)n2)CCCN3)c2ccccc12", "target": "VCP", "assay": "enzyme activity, ADP detection", "IC50": "0.177 µM"}
{"SMILES": "O=C(O[C@@H]1Cc2c(O)cc(O)cc2O[C@@H]1c1cc(O)c(O)c(O)c1)c1cc(O)c(O)c(O)c1", "target": "P4HB", "assay": "enzyme activity, fluorescence", "IC50": "243 µM"}
{"SMILES": "Cc1cc2c(C(=O)O)cccc2n1-c1nc2c(c(NCc3ccccc3)n1)CCCN2", "target": "VCP", "assay": "enzyme activity, ADP detection", "IC50": "0.032 µM"}
{"SMILES": "CC#CC(=O)N1CCC[C@H]1c1nc(-c2ccc(C(=O)Nc3ccccn3)cc2)c2c(N)nccn12", "target": "BLK", "assay": "enzyme activity", "IC50": "4.22 µM"}
{"SMILES": "Cc1cc2c(C(N)=O)cccc2n1-c1nc2c(c(NCc3ccncc3)n1)CCCN2", "target": "VCP", "assay": "enzyme activity, ADP detection", "IC50": "0.381 µM"}
{"SMILES": "CC#CC(=O)N[C@H]1CCCN(c2c(F)cc(C(N)=O)c3[nH]c(C)c(C)c23)C1", "target": "BLK", "assay": "enzyme activity", "IC50": "0.00692 µM"}
{"SMILES": "CC(=O)O[C@H]1C(=O)[C@@]2(C)[C@H]([C@H](OC(=O)c3ccccc3)[C@]3(O)C[C@H](OC(=O)[C@H](O)[C@@H](NC(=O)c4ccccc4)c4ccccc4)C(C)=C1C3(C)C)[C@]1(OC(C)=O)CO[C@@H]1C[C@@H]2O", "target": "SLCO1B3 S112A", "assay": "transporter uptake, radiometric", "conditions": "2 min", "IC50": "87.7 µM"}
{"SMILES": "CC1(C)NC(=O)N(c2ccc([N+](=O)[O-])c(C(F)(F)F)c2)C1=O", "target": "Aldo-keto reductase family 1 member C3 (AKR1C3, Homo sapiens, UniProt P42330)", "assay": "enzyme activity", "IC50": "5 µM"}
{"SMILES": "COc1cccc2c1C(=O)c1c(O)c3c(c(O)c1C2=O)C[C@@](O)(C(=O)CO)C[C@@H]3O[C@H]1C[C@H](N)[C@H](O)[C@H](C)O1", "target": "SLCO1B3 S112A", "assay": "transporter uptake, radiometric", "conditions": "2 min", "IC50": "> 100 µM"}
{"SMILES": "CCc1oc2cc(F)c(F)cc2c1C(=O)c1cc(Br)c(O)c(Br)c1", "target": "SLC2A9", "assay": "transporter uptake", "conditions": "oocytes", "IC50": "17.4 µM"}
{"SMILES": "CONC(=O)c1cccc2c1cc(C)n2-c1nc2c(c(NCc3ccccc3)n1)CCCN2", "target": "VCP", "assay": "enzyme activity, ADP detection", "IC50": "0.026 µM"}
{"SMILES": "O=C(O[C@@H]1[C@@H](O)[C@H](Oc2cc(O)c3c(c2)O[C@H](c2ccccc2)CC3=O)O[C@@H]2COC(=O)c3cc(O)c(O)c(O)c3-c3c(cc(O)c(O)c3O)C(=O)O[C@@H]12)c1cc(O)c(O)c(O)c1", "target": "Protein disulfide-isomerase A4 (PDIA4, Homo sapiens, UniProt P13667)", "assay": "enzyme activity, fluorescence", "IC50": "7.8 µM"}
{"SMILES": "CCc1oc2ccccc2c1C(=O)c1cc(Br)c(O)c(Br)c1", "target": "SLC2A9", "assay": "transporter uptake", "conditions": "oocytes", "IC50": "87.6 µM"}
{"SMILES": "Cc1cc2c(C(N)=O)cccc2n1-c1nc2c(c(NCc3cccc(O)c3)n1)CCCN2", "target": "VCP", "assay": "enzyme activity, ADP detection", "IC50": "0.014 µM"}
{"SMILES": "Clc1ccc(Nc2ccncc2)cc1Cl", "target": "G/T mismatch-specific thymine DNA glycosylase (TDG, Homo sapiens, UniProt Q13569)", "assay": "enzyme activity", "IC50": "> 99 µM"}
{"SMILES": "C[C@H]1CN(C2COC2)CCN1c1ccc(Nc2cc(-c3ccnc(N4CCn5c(cc6c5CC(C)(C)C6)C4=O)c3CO)cn(C)c2=O)nc1", "target": "BLK", "assay": "enzyme activity", "IC50": "> 5 µM"}
{"SMILES": "Cc1cc2c(C(N)=O)cncc2n1-c1nc2c(c(NCc3ccccc3)n1)CCCN2", "target": "VCP", "assay": "enzyme activity, ADP detection", "IC50": "0.082 µM"}
{"SMILES": "CN(Cc1cnc2nc(N)nc(N)c2n1)c1ccc(C(=O)N[C@@H](CCC(=O)O)C(=O)O)cc1", "target": "Solute carrier organic anion transporter family member 1B3 (SLCO1B3, Homo sapiens, UniProt Q9NPD5)", "assay": "transporter uptake, radiometric", "conditions": "2 min", "IC50": "0.498 µM"}
